The record followed here is ChEMBL document CHEMBL3272013, “Synthesis and biological evaluation of substituted 2,2'-oxybis(propionic acid) derivatives and related compounds” (1976).

Type in all cases: functional
Assay [1] deals with Rattus norvegicus. Description: Hypolipidemic activity in albino Wistar Royal Hart rat assessed as change in plasma cholesterol level at 120 mg/kg, po for 3 days. The essentials: (§1)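 Male albino Wistar Royal Hart rats (160–180 g) were kept 7 days on drug-free ground Purina Lab Chow, then grouped six per group. Compound was given orally, once daily, for 3 or 6 days. Controls received no compound. Rats were anesthetized with sodium hexobarbital and bled from the carotid artery. Serum (1.0 ml) went into 9.0 ml 2-propanol with zeolite-copper hydroxide/Lloyd reagent, shaken 1 h. Cholesterol and triglyceride were autoanalyzed on the same sample. Change is given as % of control.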

Assay [2] has as its system Rattus norvegicus. Put plainly: Hypolipidemic activity in albino Wistar Royal Hart rat assessed as change in plasma triglyceride level at 120 mg/kg, po for 3 days. Put shortly: as §1
For assay [3], the system named is Rattus norvegicus. Description: Hypolipidemic activity in albino Wistar Royal Hart rat assessed as change in plasma cholesterol level at 60 mg/kg, po for 6 days. The essentials: as §1
The test system of assay [4] is Rattus norvegicus. Description: Hypolipidemic activity in albino Wistar Royal Hart rat assessed as change in plasma triglyceride level at 60 mg/kg, po for 3 days. The essentials: as §1
Assay [5] deals with Rattus norvegicus. Put plainly: Hypolipidemic activity in albino Wistar Royal Hart rat assessed as change in plasma cholesterol level at 250 mg/kg, po for 6 days. Put shortly: as §1
Assay [6] relates to Rattus norvegicus. Description: Hypolipidemic activity in albino Wistar Royal Hart rat assessed as change in plasma triglyceride level at 250 mg/kg, po for 6 days. Put shortly: as §1
For assay [7], the system named is Rattus norvegicus. Description: Hypolipidemic activity in albino Wistar Royal Hart rat assessed as change in plasma triglyceride level at 60 mg/kg, po for 6 days. The essentials:
as §1

For assay [8], the system named is Rattus norvegicus. Put plainly: Hypolipidemic activity in albino Wistar Royal Hart rat assessed as change in plasma cholesterol level at 120 mg/kg, po for 6 days. Put shortly:
as §1

Assay [9] concerns Rattus norvegicus. Description: Hypolipidemic activity in albino Wistar Royal Hart rat assessed as change in plasma cholesterol level at 60 mg/kg, po for 3 days. The conditions noted are these: in the assay text read “for 6 days” for “for 3 days”. The essentials: as §1
In assay [10] the test system is Rattus norvegicus. Description: Hypolipidemic activity in albino Wistar Royal Hart rat assessed as change in plasma triglyceride level at 120 mg/kg, po for 6 days. Put shortly: as §1
Assay [11] relates to Rattus norvegicus. Description: Hypolipidemic activity in albino Wistar Royal Hart rat assessed as change in plasma cholesterol level at 250 mg/kg, po for 3 days. The essentials:
as §1

The subject of assay [12] is Rattus norvegicus. Description: Hypolipidemic activity in albino Wistar Royal Hart rat assessed as change in plasma triglyceride level at 250 mg/kg, po for 3 days. Put shortly: as §1
The subject of assay [13] is Rattus norvegicus. Description: Hypolipidemic activity in albino Wistar Royal Hart rat assessed as change in plasma cholesterol level at 300 mg/kg, po for 6 days. The essentials: as §1
Assay [14] deals with Rattus norvegicus. Put plainly: Hypolipidemic activity in albino Wistar Royal Hart rat assessed as change in plasma triglyceride level at 300 mg/kg, po for 6 days. Put shortly: as §1
The subject of assay [15] is Rattus norvegicus. Description: Hypolipidemic activity in albino Wistar Royal Hart rat assessed as change in plasma cholesterol level at 30 mg/kg, po for 6 days. Put shortly:
as §1

In assay [16] the test system is Rattus norvegicus. Put plainly: Hypolipidemic activity in albino Wistar Royal Hart rat assessed as change in plasma triglyceride level at 30 mg/kg, po for 6 days. Put shortly: as §1
The mark [17] stands for this setting: in the assay text read “for 3 days” for “for 6 days”.

“And” between values parts separate entries of the source, which are not always exact repeats. Equal values may be shown once.

With `CC1(C)OC(C)(C)C(=O)N(Cc2ccccc2)C1=O`, the results for the Activity in [1] and in assay [2] were 35% and 51%, respectively.
As to `CC(C)(OC(C)(C)C(=O)O)C(=O)O`, the Activity in assay [1] is on record as 4%; in assay [2] it was -32%.
In the case of `COC(=O)C(C)(C)OC(C)(C(=O)OC)c1ccccc1` (centres undefined), the Activity in assay [1] is listed as 0%; in assay [2], -3%.
The corresponding values for `CC(C)(OC(C(=O)O)(c1ccccc1)c1ccccc1)C(=O)O` are -11% and 8%.
Regarding `COC(=O)C(C)(C)OC(C)(C(=O)OC)c1ccc(Cl)cc1` (centres undefined), the Activity was found to be 29% in [1] and 9% in [2].
As to `CC(C)(OC(C(=O)O)(c1ccccc1)c1ccc(Cl)cc1)C(=O)O` (centres undefined), the Activity is recorded as 6% in assay [1] and 33% in assay [2].
On to `COC(=O)C(C)(C)OC1(C(=O)OC)CCCCC1`, for which the Activity in assay [1] was -8%; in assay [2], 8%.
Turning to `CC(OC1(C(=O)O)CCCCC1)(C(=O)O)c1ccccc1` (centres undefined), the Activity is listed as 28% in assay [1] and -2% in assay [2].
The corresponding values for `CC(C)(O)C#CC(C)(O)c1ccc(Cl)cc1` (centres undefined) are 11% and 6%.
For the molecule `CC(C)(O)C#CC(O)(c1ccccc1)c1ccc(Cl)cc1` (centres undefined), the Activity in assay [1] is given as 48%; in assay [2] it was 3%.
As to `CC(C)(O)C#CC(O)(c1ccncc1)c1ccc(Cl)cc1` (centres undefined), the Activity in assay [1] was found to be 30%; in [2], 34%.
Turning to `CN1CCC(O)(C#CC(C)(C)O)CC1`, the Activity in assay [1] was 20%; in assay [2], 86%.
The corresponding values for `CN1CCC(O)(C#CC2(O)CCN(C)CC2)CC1` are 19% and 43%.
With `CC1(C)OC(c2ccccc2)(c2ccccc2)/C(=N\O)C1=O`, the Activity in assay [1] was -6%; in [2] it was -19%.
For the molecule `CC1(C)OC(c2ccccc2)(c2ccc(Cl)cc2)/C(=N\O)C1=O` (centres undefined), the Activity in [1] is recorded as -6%; in assay [2], -29%.
Consider `CC1(C)CN(Cc2ccccc2)CC(C)(C)O1`, for which the Activity is given as -14% in assay [1] and 9% in assay [2].
On to `CC1(C)OC(C)(C)C(=O)N(Cc2ccc(Cl)cc2)C1=O`, for which the Activity in assay [1] is reported as -3%; in assay [2] it was 50%.
Turning to `CC1(C)CN(Cc2ccc(Cl)cc2)CC(C)(C)O1`, the results for the Activity in assay [1] and in assay [2] were -3% and -10%, respectively.
For `CC1(C)OC(c2ccccc2)(c2ccccc2)C(=O)N(c2ccccc2)C1=O`, the Activity in assay [1] is reported as -6%; in [2], 8%.
As to `CC1(C)OC(c2ccccc2)(c2ccccc2)C(=O)N(Cc2ccccc2)C1=O`, the values for the Activity in assay [3] (setting [17]) and in [4] were -9% and -7%, respectively.
Take `CC1(C)CN(Cc2ccccc2)CC(c2ccccc2)(c2ccccc2)O1.Cl`: the Activity is 0% in [1] and -15% in assay [2].
Take `CC1(C)OC(c2ccccc2)(c2ccccc2)C(=O)N(Cc2ccc(Cl)cc2)C1=O`: the Activity in [1] is -9%; in assay [2], -16%.
`CC1(C)CN(Cc2ccc(Cl)cc2)CC(c2ccccc2)(c2ccccc2)O1`: the Activity in assay [1] is given as 12%; in assay [2], -45%.
For the molecule `CC1(C)OC(c2ccccc2)(c2ccc(Cl)cc2)C(=O)N(Cc2ccccc2)C1=O` (centres undefined), the Activity is given as -7% in [5] and -4% in assay [6].
Take `CC(C)(CNCc1ccc(Cl)cc1)OC(C)(C)CNCc1ccc(Cl)cc1.Cl`: the Activity in [7] was -9%; in assay [5] it was -7%; in assay [8] it was -15%; in assay [9], -25%; in assay [6], -77%; in assay [10], -64%.
As for `CN1CCC(O)(/C=C\C(C)(C)O)CC1.Cl`, the results for the Activity in assay [1] and in assay [2] were -4% and -10%, respectively.
Take `CN1CCC(O)(/C=C\C2(O)CCN(C)CC2)CC1`: the Activity was -17% in assay [11] and -28% in assay [12].
On to `O=C(c1ccccc1)N1CCC(O)(/C=C\C2(O)CCN(C(=O)c3ccccc3)CC2)CC1`, for which the Activity in assay [1] is given as -3%; in assay [2], 27%.
With `CC(=O)N1CCC(O)(/C=C\C(C)(C)O)CC1`, the Activity turned out to be 21% in assay [1] and 92% in assay [2].
The corresponding values for `OC1(CCC(O)(c2ccccc2)c2ccccc2)CCCCC1` are -5% and 74%.
For the molecule `CN1CCC(O)(CCC2(O)CCN(C)CC2)CC1`, the Activity in [1] is reported as -4%; in assay [2], 29%.
`CC(=O)N1CCC(O)(CCC(C)(C)O)CC1`: the Activity in assay [1] is reported as -7%; in assay [2], -22%.
With `CC1(C)C=CC(C)(c2ccccc2)O1` (centres undefined), the Activity is recorded as -7% in [1] and 27% in assay [2].
As to `CC1(C)C=CC(c2ccccc2)(c2ccc(Cl)cc2)O1` (centres undefined), the Activity in assay [3] (setting [17]) is on record as -11%; in assay [4], -17%.
`CC1(C)C=CC(c2ccncc2)(c2ccc(Cl)cc2)O1` (centres undefined): the Activity in assay [1] was 32%; in assay [2], -65%.
With `CC(=O)N1CCC2(CC1)CCC(C)(C)O2`, the Activity is -11% in [5] and -39% in assay [6].
The corresponding values for `CC1(C)OC(C)(c2ccccc2)C2OC21` (centres undefined) are -11% and -6%.
`CC1(C)OC(c2ccncc2)(c2ccc(Cl)cc2)C2OC21` (centres undefined): the Activity in assay [3] (60 mg/kg) was -8% and -6%.
For `CC1(C)OC(c2ccccc2)(c2ccc(Cl)cc2)C2OC21` (centres undefined), the Activity in assay [1] (120 mg/kg) is -11% and -12%.
As to `CCOC(=O)C(C)(C)Oc1ccc(Cl)cc1` [CLOFIBRATE], the Activity was -34% in [13] and -49% in [14].
Turning to `CN1CCC(OC(=O)C(Oc2ccc(Cl)cc2)Oc2ccc(Cl)cc2)CC1` [LIFIBRATE], the Activity in assay [15] is given as -30%; in assay [16] it was -50%.
